Reference: ChEMBL document CHEMBL3352527, “Phosphorus-nitrogen compounds. Part 29. Syntheses, crystal structures, spectroscopic and stereogenic properties, electrochemical investigations, antituberculosis, antimicrobial and cytotoxic activities and DNA interactions of ansa-spiro-ansa cyclotetraphosphazenes” (2014)
Active and inactive are the calls of the source. The calls are words filed in the database; no cut-off is given here.

How the values were obtained:
Bacillus cereus [1] = assay: Antimicrobial activity against Bacillus cereus NRRL-B-3711 after 18 hrs by agar well diffusion assay; format: functional
Method in brief: (§1)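 Bacteria were grown to exponential phase in nutrient broth at 37 °C for 18 h and adjusted to 10^8 cfu/mL against McFarland density. The culture suspension was mixed into the medium and poured into plates with 6.0 mm wells. Each well received 50 of the compound solution in DMSO. Inhibition zone diameter was read in mm; the value is the mean of three experiments.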

Escherichia coli [2] = assay: Antimicrobial activity against Escherichia coli ATCC 25922 after 18 hrs by agar well diffusion assay; format: functional; method in brief: as §1
Bacillus spizizenii [3] = assay: Antimicrobial activity against Bacillus subtilis ATCC 6633 after 18 hrs by agar well diffusion assay; format: functional; method in brief: as §1
MCF7 = assay: Cytotoxicity against human MCF7 cells assessed as reduction in cell viability at 1 mg/ml after 24 hrs by MTT assay; format: functional
Method in brief: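 Cells were exposed to compounds for 24 h, then to MTT for 4 h. Formazan was dissolved in DMSO and absorbance read at 540 nm. Relative viability (%) was determined, with cisplatin as positive control.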

Escherichia coli [4] = assay: Binding affinity to Escherichia coli pBR322 plasmid DNA assessed as retardation of electrophoretic migration of supercoiled form I DNA at 312 to 5000 uM after 24 hrs by agarose gel electrophoresis
Method in brief: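 pBR322 plasmid DNA was incubated with the compounds at 37 °C for 24 h in the dark. Mixtures were run on a 1% agarose gel in TAE buffer (pH 8.0) for 3 h at 60 V. Mobility of supercoiled form I and nicked form II DNA was compared with untreated plasmid.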

Bacillus spizizenii [5] = assay: Antimicrobial activity against Bacillus subtilis ATCC 6633 at 2500 uM after 18 hrs by agar well diffusion assay; format: functional; conditions: ATCC 6633, 18 h, read-out: DIZ; method in brief: as §1
Pseudomonas aeruginosa [6] = assay: Antimicrobial activity against Pseudomonas aeruginosa ATCC 27853 at 10 ug after 18 hrs by agar well diffusion assay; format: functional; conditions: ATCC 27853, 18 h, read-out: DIZ
Method in brief: (§2)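 Agar-well diffusion with ampicillin and chloramphenicol as reference antibacterials. Bacteria were grown to exponential phase in nutrient broth at 37 °C for 18 h and adjusted to 10^8 cfu/mL against McFarland density. The suspension was mixed into medium and poured into plates, and 6.0 mm wells were cut. After incubation, inhibition zone diameter was read in mm. Values are the mean of three experiments.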

Bacillus cereus [7] = assay: Antimicrobial activity against Bacillus cereus NRRL-B-3711 at 10 ug after 18 hrs by agar well diffusion assay; format: functional; conditions: NRRL-B-3711, 18 h, read-out: DIZ; method in brief: as §2
Staphylococcus aureus [8] = assay: Antimicrobial activity against Staphylococcus aureus ATCC 25923 at 10 ug after 18 hrs by agar well diffusion assay; format: functional; conditions: ATCC 25923, 18 h, read-out: DIZ; method in brief: as §2
Escherichia coli [9] = assay: Antimicrobial activity against Escherichia coli ATCC 35218 at 10 ug after 18 hrs by agar well diffusion assay; format: functional, organism-based
Bacillus spizizenii [10] = assay: Antimicrobial activity against Bacillus subtilis ATCC 6633 at 10 ug after 18 hrs by agar well diffusion assay; format: functional; conditions: ATCC 6633, 18 h, read-out: DIZ; method in brief: as §2
Escherichia coli [11] = assay: Antimicrobial activity against Escherichia coli ATCC 25922 at 10 ug after 18 hrs by agar well diffusion assay; format: functional; conditions: ATCC 25922, 18 h, read-out: DIZ; method in brief: as §2
Pseudomonas aeruginosa [12] = assay: Antimicrobial activity against Pseudomonas aeruginosa ATCC 27853 at 30 ug after 18 hrs by agar well diffusion assay; format: functional; conditions: ATCC 27853, 18 h, read-out: DIZ; method in brief: as §2
Bacillus cereus [13] = assay: Antimicrobial activity against Bacillus cereus NRRL-B-3711 at 30 ug after 18 hrs by agar well diffusion assay; format: functional; conditions: NRRL-B-3711, 18 h, read-out: DIZ; method in brief: as §2
Escherichia coli [14] = assay: Antimicrobial activity against Escherichia coli ATCC 35218 at 30 ug after 18 hrs by agar well diffusion assay; format: functional; conditions: ATCC 35218, 18 h, read-out: DIZ; method in brief: as §2
Bacillus spizizenii [15] = assay: Antimicrobial activity against Bacillus subtilis ATCC 6633 at 30 ug after 18 hrs by agar well diffusion assay; format: functional; conditions: ATCC 6633, 18 h, read-out: DIZ; method in brief: as §2
Staphylococcus aureus [16] = assay: Antimicrobial activity against Staphylococcus aureus ATCC 25923 at 30 ug after 18 hrs by agar well diffusion assay; format: functional; conditions: ATCC 25923, 18 h, read-out: DIZ; method in brief: as §2
Escherichia coli [17] = assay: Antimicrobial activity against Escherichia coli ATCC 25922 at 30 ug after 18 hrs by agar well diffusion assay; format: functional; conditions: ATCC 25922, 18 h, read-out: DIZ; method in brief: as §2
Candida albicans = assay: Antimicrobial activity against Candida albicans ATCC 10231 at 50 ug after 18 hrs by agar well diffusion assay; format: functional; conditions: ATCC 10231, 18 h, read-out: DIZ
Candida tropicalis = assay: Antimicrobial activity against Candida tropicalis ATCC 13803 at 50 ug after 18 hrs by agar well diffusion assay; format: functional; conditions: ATCC 13803, 18 h, read-out: DIZ

`C1CC2(CCN1)OCCO2` was tested, and the “diameter of the inhibition zone (DIZ)” value (Bacillus cereus [1]) was 13 mm, the “diameter of the inhibition zone (DIZ)” value (Escherichia coli [2]) was 11 mm and the “diameter of the inhibition zone (DIZ)” value (Bacillus spizizenii [3]) was 12 mm.

In the case of `[K+].[K+].[O-]c1ccccc1CNCCCNCc1ccccc1[O-]`, the “diameter of the inhibition zone (DIZ)” value (Bacillus cereus [1]) was 11 mm and the “diameter of the inhibition zone (DIZ)” value (Escherichia coli [2]) was 10.3 mm.

With `Cl[P@@]12=NP34=N[P@](Cl)(=NP(N5CCCCC5)(N5CCCCC5)=N1)Oc1ccccc1CN3CCN4Cc1ccccc1O2` (mixture of isomers) the Activity (MCF7) was 40% and the Activity (Escherichia coli [4]) was “Active”.

In the case of `Cl[P@@]12=NP34=N[P@](Cl)(=NP(N5CCC6(CC5)OCCO6)(N5CCC6(CC5)OCCO6)=N1)Oc1ccccc1CN3CCCN4Cc1ccccc1O2` (mixture of isomers), the Activity (MCF7) was “inactive”.

`ClP12=NP34=N[P@](Cl)(=NP(N5CCCCC5)(N5CCCCC5)=N1)Oc1ccccc1CN3CCCN4Cc1ccccc1O2` (single isomer, unassigned) was tested, and the zone of inhibition at 2500 µM (Bacillus spizizenii [5]) was 9 mm, the Activity (MCF7) was 40% and the Activity (Escherichia coli [4]) was “Active”.

In the case of `ClP12=NP34=NP(Cl)(=NP(N5CCC6(CC5)OCCO6)(N5CCC6(CC5)OCCO6)=N1)Oc1ccccc1CN3CCCN4Cc1ccccc1O2` (single isomer, unassigned), the zone of inhibition at 2500 µM (Bacillus spizizenii [5]) was 7 mm and the Activity (MCF7) was “inactive”.

`ClP12=NP(N3CCC4(CC3)OCCO4)(N3CCC4(CC3)OCCO4)=N[P@@]3(Cl)=N[P@]4(=N1)N(CCN4Cc1ccccc1O3)Cc1ccccc1O2` (single isomer, unassigned) was tested, and the Activity (MCF7) was “inactive”.

In the case of `ClP12=NP34=N[P@](Cl)(=NP(N5CCC6(CC5)OCCO6)(N5CCC6(CC5)OCCO6)=N1)Oc1ccccc1CN3CCN4Cc1ccccc1O2` (single isomer, unassigned), the Activity (MCF7) was “inactive”.

Work on `CC1(C)S[C@@H]2[C@H](NC(=O)[C@H](N)c3ccccc3)C(=O)N2[C@H]1C(=O)O` [AMPICILLIN] yielded a zone of inhibition at 10 µg/disc (Pseudomonas aeruginosa [6]) of 28 mm, a zone of inhibition at 10 µg/disc (Bacillus cereus [7]) of 10 mm and a zone of inhibition at 10 µg/disc (Staphylococcus aureus [8]) of 35 mm. For the same compound, the “diameter of the inhibition zone (DIZ)” value (Escherichia coli [9]) was “inactive”, the zone of inhibition at 10 µg/disc (Bacillus spizizenii [10]) was 30.3 mm and the zone of inhibition at 10 µg/disc (Escherichia coli [11]) was 20.3 mm.

In the case of `O=C(N[C@H](CO)[C@H](O)c1ccc([N+](=O)[O-])cc1)C(Cl)Cl` [CHLORAMPHENICOL], the zone of inhibition at 30 µg/disc (Pseudomonas aeruginosa [12]) was 21.9 mm, the zone of inhibition at 30 µg/disc (Bacillus cereus [13]) was 23.4 mm and the zone of inhibition at 30 µg/disc (Escherichia coli [14]) was 10.5 mm. The zone of inhibition at 30 µg/disc (Bacillus spizizenii [15]) was 31 mm, the zone of inhibition at 30 µg/disc (Staphylococcus aureus [16]) was 29.6 mm and the zone of inhibition at 30 µg/disc (Escherichia coli [17]) was 26.6 mm.

Work on `CC(=O)N1CCN(c2ccc(OCC3COC(Cn4ccnc4)(c4ccc(Cl)cc4Cl)O3)cc2)CC1` (stereo unspecified) [KETOCONAZOLE] yielded a zone of inhibition at 50 µg/disc (Candida albicans) of 30 mm and a zone of inhibition at 50 µg/disc (Candida tropicalis) of 29 mm.

For `C1CCNCC1` [PIPERIDINE], the “diameter of the inhibition zone (DIZ)” value (Bacillus cereus [1]) was 13 mm and the “diameter of the inhibition zone (DIZ)” value (Escherichia coli [2]) was 11 mm.
